# Assay results taken from article PMC11413667 (Acta Pharmaceutica Sinica. B, 2024).
# Legend:
# 4T1 cells [1] = assay: MTT cytotoxicity; type: cell-based, mouse; conditions: increasing dosage, n = 4
# Summary of the method: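 4T1 cells, cultured in DMEM with 10% FBS and 1% pen-strep at 37 °C, 5% CO2, were seeded overnight until adherent. They were then exposed to a concentration series of test compound. Light groups received 638 nm, 29.8 mW/cm2 for 12 min. Viability was measured by standard MTT relative to untreated cells, n = 4, mean ± SD.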
# 4T1 cells [2] = assay: Annexin V-FITC/PI flow cytometry; type: cell-based, mouse; conditions: upon light
# Summary of the method: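 Mouse 4T1 cells, grown in DMEM with 10% FBS and 1% pen-strep at 37 °C, 5% CO2, were exposed to test compound at one fixed concentration for 6 h in the dark. Cells were then irradiated (638 nm, 29.8 mW/cm2, 15 min) or left unirradiated, and stained with Annexin V-FITC and PI for 15 min. Apoptotic and necrotic fractions were read by flow cytometry.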
# 4T1 tumor = conditions: i.v., PT 20 mg/kg, PTI 25 mg/kg, 0.5-12 h
Compound,"Cytotoxicity (MTT), ICG-001 alone (4T1 cells [1])",Cells in apoptosis or necrosis state (4T1 cells [2]),Tumor accumulation (fluorescence imaging) (4T1 tumor)
O=C1[C@H](Cc2ccc(O)cc2)N2C(=O)CCN(C(=O)NCc3ccccc3)[C@H]2CN1Cc1cccc2ccccc12 [ICG-001],could hardly retard the cell expansion,,
Palmitic-K(PpIX)-HAIYPRH [PT],,less than a quarter,weaker tumor accumulation than PTI
